# Assay outcomes deposited in PubChem BioAssay by several laboratories.
# Lmaj promast – reduces viability of Leishmania major promastigotes | inhibition, % at 10 µM | 200,000 tested, 9% active | resazurin fluorescence viability; in the data active = inhibition above about 50%;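 note: promastigotes grown with compound for 44 hours at 28 °C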
# Dynein transport – dynein cargo transport inhibition; z-score, hits read low; 220,000 tested, 0.47% active; 3617.4 mouse cells, GR-EGFP nuclear translocation imaging; test concentration mostly 20 µM; stimulated with dexamethasone, 1 µM; active compounds read low; AID 1381;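 active = plate z-score of nuclear minus cytoplasmic receptor signal below a set negative limit, without overly bright fluorescence or cell loss, cut at about -3.5 in these data, passing the limit was not always enough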;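 note: z-score of nuclear minus cytoplasmic ring GR-EGFP intensity difference per well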
#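 Also added – dexamethasone, 1.0 µM final · Buffer or medium – tet-free, stripped-serum medium · Schedule – induction 48 h, compound 1 h, agonist 30 min · Detection – formaldehyde fixation, Hoechst nuclear stain, 10x automated fluorescence imaging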
# b-catenin transl – beta-catenin nuclear translocation modulation | HeLa beta-catenin nuclear translocation, immunofluorescence imaging | nuclear translocation activity, % at 5 µM | 190,000 tested, 0.3% active;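 active = nuclear translocation activity above 50% at 5 µM, with a well cell count of 50 or more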;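 note: per-cell ratio of nuclear to cytoplasmic median beta-catenin stain intensity; plate controls were DMSO negative control for no effect and GSK-3 inhibitor IX positive control for full effect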
#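 Test system: human HeLa cells, endogenous beta-catenin. Times: 24 h compound exposure, 37°C. Measured by: beta-catenin immunofluorescence imaging with DAPI.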
# CHOP inh – CHOP inhibition in unfolded protein response; 220,000 tested, 3.8% active; inhibition, % at 10 µM; CHO-K1 CHOP-promoter luciferase, tunicamycin-induced, 15-18 h; AID 2732;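 active = compounds that reduced the stress-induced luciferase reporter signal by more than about 70% of percent inhibition, limit read from the data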;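 note: 0% = tunicamycin plus vehicle and 100% = wells without tunicamycin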
# MT stabilizer – stabilizes microtubules in HeLa cells; HeLa tubulin immunostaining HCS, 24 h; share of cells brighter than vehicle mean+2SD; % tubulin-high responders, % at 10 µM; AID 2205; 200,000 tested, 0.83% active;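 active = plate Z-score above 3 for both tubulin-high and condensed-nucleus cell shares, with cell loss under 80%, at 10 µM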;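 note: anti alpha tubulin signal scored within the nucleus-defined area of each cell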
# Autophagy HCS – modulators of autophagy; calls only at 10 µM (by protocol); MEF GFP-LC3 puncta imaging; test concentration mostly 10 µM; 190,000 tested, 0.98% active;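 active = percentage of spot-positive cells more than 3 SD above its plate mean, without a fluorescence outlier flag or 80% toxicity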;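 note: spot-positive cell cutoff set from DMSO-treated cells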
# Numbers without * were called inactive; i = inactive; x = not tested or not shown; + = active, no number. In the library only some 12% were active in any assay of this set; here they are far more common.
SMILES,Lmaj promast,Dynein transport,b-catenin transl,CHOP inh,MT stabilizer,Autophagy HCS
COc1cc(C(=O)Nc2cccc(-c3nnc(-c4ccco4)o3)c2)ccc1OC(C)=O,30,-0.21,-5,34,3,i
O=C(c1cnn(C(=O)COc2ccccc2F)c1)c1cc(F)ccc1O,x,-0.54,0,21,x,x
CCOC(=O)N1CCN(C(=O)c2ccc3c(c2)sc2nc(-c4ccc(OC)cc4)cn23)CC1,98*,0.91,-1,12,6,i
CCOCCCNC(=S)N1CCC(NC(=O)C23CC4CC(CC(C4)C2)C3)CC1,63*,-0.48,-1,7,4,i
Cc1cccc(N(CC(=O)NCc2ccco2)C(=O)CCC(=O)Nc2ccccn2)c1,16,-0.43,-6,10,4,i
Cn1ncc([N+](=O)[O-])c1C(=O)n1nnc2ccccc21,1,-0.23,4,-5,2,i
CC(C)c1ccc(NC(=O)NC2CC3CCC(C2)N3Cc2cccs2)cc1 (centres undefined),73*,-1.4,0,34,1,i
CC(OC(=O)Cc1c(F)cccc1Cl)C(=O)NCCC1=CCCCC1 (centres undefined),52*,-0.013,-8,62,2,i
CC(C)CC(=O)N1CCN(S(=O)(=O)c2ccc(Cl)cc2)CC1,-3,1.3,-1,1,3,i
CC(C)C(NS(=O)(=O)c1cccc2nsnc12)C(=O)NCc1ccc2c(c1)OCO2 (centres undefined),100*,0.39,x,0,3,i
CCC(=O)c1ccc(OCC(O)CN2CCN(C(c3ccccc3)c3ccccc3)CC2)cc1 (centres undefined),60*,-2.1,x,86*,2,i
Cn1c(C(F)(F)F)nc2c(=O)oc3ccccc3c21,-10,-0.3,x,31,2,i
OCCN1CCN(CC(O)COc2ccc(-c3ccccc3)cc2)CC1 (centres undefined),96*,-0.9,4,-37,2,i
O=C(NCCO)C(=O)NCC1OCCCN1S(=O)(=O)c1cccs1 (centres undefined),56*,0.032,2,18,2,i
CC1CCCN(c2ccc(C(=O)Nc3ccc4c(c3)OCO4)cc2[N+](=O)[O-])C1 (centres undefined),97*,-0.61,6,42,2,i
CN(C)CCCOc1cccc(Oc2ccccc2)c1,99*,-1.2,-1,-8,4,i
Cc1cc(-c2nn(-c3ccccc3)cc2/C=C2\SC(N)=NC2=O)ccc1OC(C)C,14,-0.63,-2,32,9,i
CCOC(=O)c1c(NC(=O)CN2CCOCC2)sc2c1CC(C)(C)OC2,8,0.2,-6,24,8,i
CC(Oc1ccc(Cl)cc1)c1ccnc(N)n1 (centres undefined),3,1.3,1,7,2,i
COCCN(C(=O)CSc1ncc(C(F)(F)F)cc1Cl)c1c(N)n(Cc2ccccc2)c(=O)[nH]c1=O,-7,-0.82,0,-15,4,i
Cc1nn(Cc2ccc(Cl)cc2)c(C)c1NC(=O)C(c1ccccc1)c1ccccc1,99*,0.87,0,6,2,i
NC(=O)CC(NC(=O)Cc1ccc(Br)cc1)c1ccc(NCCc2cccc(F)c2)c([N+](=O)[O-])c1 (centres undefined),x,-0.11,0,-2,x,x
CN(C)CCCNC(=S)Nc1ccc(Br)cc1,x,0.81,1,-6,x,x
COC(C[C@@H](O)C[C@H](O)COCc1ccccc1)OC,x,-0.74,1,11,x,x
O=C(/C=C/c1ccc(O)c(O)c1)O[C@H](Cc1ccc(O)c(O)c1)C(=O)O,x,-0.82,-1,-14,x,x
SMILES,Lmaj promast,Dynein transport,b-catenin transl,CHOP inh,MT stabilizer,Autophagy HCS
CCOC(=O)CSC1=NN2CCS(=O)(=O)N=C2S1,-11,-0.3,-1,2,2,i
CCN(CC#CCC(O)(c1ccccc1)c1ccccc1)C(C)C,87*,-0.26,5,27,2,i
Cc1ccc(-n2nnc(-c3nccn3C)n2)cc1,-2,-0.39,-1,20,2,i
COc1ccc(C2C(C#N)=C(C)NC3=C2C(=O)c2ccccc23)cc1 (centres undefined),21,-0.64,2,11,11,i
Cc1ccc(NC(=O)C2CC2C)c(Cl)c1 (centres undefined),0,-0.72,-2,7,3,i
O=C(c1ccc(Cl)c(Cl)c1)N(Cc1ccco1)c1ccc(O)cc1,70*,1.1,0,87*,21,i
CC1(C)CC(NC(=O)COc2ccc3ccccc3c2)CC(C)(C)N1,83*,0.89,3,-10,3,i
O=C(CSc1nc(-c2ccco2)cc(C(F)(F)F)n1)Nc1ccc2c(c1)CCC2,-1,-0.61,3,13,47*,i
O=c1[nH][nH]c(-c2ccccc2O)c1C(C[N+](=O)[O-])c1ccccc1 (centres undefined),98*,-2.1,2,4,5,i
CCc1ccc(/C=N/NC(=O)c2cc(-c3ccncc3)nc3ccccc23)s1,31,0.76,66*,32,9,i
Cc1ccc(-n2cccc2C(=O)NS(=O)(=O)c2ccc(C)cc2)cc1,x,1.2,0,-1,x,x
COc1ccccc1N1CCN(CC(=O)Nc2sccc2C#N)CC1,-6,0.086,-2,13,2,i
CCOc1ccc(/C=N/OCC(=O)Nc2cc(C)on2)cc1,60*,0.32,x,42,3,i
C/C=C/Cn1c(SC)nc2c1c(=O)[nH]c(=O)n2C,-8,-0.15,2,9,2,i
C=CCn1c(COc2ccc(Cl)cc2)nnc1SCc1ccc(C#N)cc1,58*,0.12,-1,29,5,i
O=C1OCC(CO)(CO)N=C1NNc1ccc(Cl)c(Cl)c1,100*,0.91,2,-11,4,i
CC1(C)Cc2c(C#N)c(N3CCN(C(=O)c4ccccc4)CC3)nc(Cc3ccccc3)c2CO1,71*,0.37,-6,60,1,i
O=C(Nc1ccc(N2CCCCC2)cc1)c1cc([N+](=O)[O-])cc([N+](=O)[O-])c1,66*,0.08,-1,28,1,+
Cc1ccc(CS(=O)(=O)CCC(=O)NCCN2CCCC2)cc1,-9,0.43,0,58,2,i
Nc1nc2n(n1)C(c1cccc(Br)c1)CC(c1ccccc1)N2 (centres undefined),78*,-1.1,-2,-6,5,x
COc1ccc(-c2ccc([C@H]3[C@@H]4C=CCC[C@@]4(C)C(=O)N3Cc3ccccc3)c(F)c2)cc1OC,x,-1.7,3,-6,x,x
